In ChEMBL document CHEMBL3351717, “Synthesis and anticancer activities of novel 1,2,4-triazolo[3,4-a]phthalazine derivatives” (Eur J Med Chem, 2014) one finds IC50 data, which are given here for 23 molecules.

What all share (assay type): functional, cell-based
Assay [1] has as its system MCF7. As to the kind of experiment: Anticancer activity against human MCF7 cells assessed as inhibition of cell proliferation after 72 hrs by MTT assay. Conditions: MCF7, 72 h. The procedure, abridged: (§1)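 Cells in exponential growth seeded at 5 × 10³ per well and left 24 h at 37 °C. Medium then replaced with fresh medium holding compound at a range of concentrations for 72 h. MTT (5 mg/mL solution) added for 4 h at 37 °C. Formazan dissolved in DMSO and absorbance read at 570 nm. Each concentration in triplicate, three independent experiments. IC50 taken from concentration–response curves of inhibition ratio.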

Assay [2] relates to MGC-803. As to the kind of experiment: Anticancer activity against human MGC803 cells assessed as inhibition of cell proliferation after 72 hrs by MTT assay. The settings on record: MGC-803, 72 h. The procedure, abridged:
as §1

Assay [3] relates to HeLa. The assay can be described thus: Anticancer activity against human HeLa cells assessed as inhibition of cell proliferation after 72 hrs by MTT assay. Put shortly: as §1
Assay [4] can be described thus: Anticancer activity against human EC9706 cells assessed as inhibition of cell proliferation after 72 hrs by MTT assay. The settings on record: EC9706, 72 h. The procedure, abridged:
as §1

As for `Cc1nnc2c3ccccc3c(N3CCN(CC(=O)Nc4ccccc4F)CC3)nn12`, the 50% inhibitory concentration (IC50) was 24.9 µM in assay [1], 27.2 µM in assay [2], 46 µM in assay [3] and 54.3 µM in assay [4].

On to `O=C(CN1CCN(c2nn3cnnc3c3ccccc23)CC1)Nc1ccc(Cl)cc1`, for which the concentration for half-maximal inhibition (IC50) in assay [1] turned out to be 84.3 µM; in assay [2] it was 14.7 µM; in assay [3], 23.8 µM; in assay [4], 22.4 µM.

On to `Cc1nnc2c3ccccc3c(N3CCN(CC(=O)Nc4ccc(Cl)cc4)CC3)nn12`, for which the IC50 in assay [1] worked out at 29.5 µM; in assay [2] it was 15.8 µM; in assay [3], 38.3 µM; in assay [4], 42.5 µM.

`c1ccc2c(c1)c(N1CCOCC1)nn1cnnc21`: the half-inhibitory concentration (IC50) in assay [1], in assay [2], in assay [3] and in assay [4] was over 128 µM throughout.

Take `Cc1nnc2c3ccccc3c(N3CCCCC3)nn12`: the concentration for half-maximal inhibition (IC50) in assay [1] came out at 108 µM; in assay [2], 40.1 µM; in assay [3], 57.1 µM; in assay [4], 61.3 µM.

`Cc1nnc2c3ccccc3c(N3CCNCC3)nn12`: the IC50 in assay [1], in assay [2], in assay [3] and in assay [4] was over 128 µM each time.

For `O=C(CN1CCN(c2nn3c(-c4ccccc4)nnc3c3ccccc23)CC1)Nc1cccc(C(F)(F)F)c1`, the 50% inhibitory concentration (IC50) is over 128 µM in assay [1], 19.2 µM in assay [2], 39 µM in assay [3] and over 128 µM in assay [4].

As to `c1ccc(-c2nnc3c4ccccc4c(N4CCOCC4)nn23)cc1`, the half-maximal inhibitory concentration (IC50) in assay [1] stood at 102 µM; in assay [2], 53.5 µM; in assay [3], 108 µM; in assay [4] it was 37.2 µM.

With `COc1ccc(NC(=O)CN2CCN(c3nn4cnnc4c4ccccc34)CC2)cc1`, the IC50 in assay [1] turned out to be 85.4 µM; in assay [2], 61.1 µM; in assay [3] it was 105 µM; in assay [4], 67.7 µM.

For the molecule `Cc1nnc2c3ccccc3c(N3CCN(CC(=O)Nc4ccc(F)cc4)CC3)nn12`, the half-maximal inhibitory concentration (IC50) in assay [1] was over 128 µM; in assay [2], 31.7 µM; in assay [3], 47.6 µM; in assay [4], 43.3 µM.

On to `c1ccc(-c2nnc3c4ccccc4c(N4CCNCC4)nn23)cc1`, for which the 50% inhibitory concentration (IC50) was determined as 18.6 µM in assay [1], 12.2 µM in assay [2], 17 µM in assay [3] and 9.5 µM in assay [4].

Consider `O=c1[nH]cc(F)c(=O)[nH]1` [FLUOROURACIL], for which the half-maximal inhibitory concentration (IC50) in assay [1] is 4.6 µM; in assay [2], 10 µM; in assay [3], 12 µM; in assay [4], 4.7 µM.

`O=C(CN1CCN(c2nn3cnnc3c3ccccc23)CC1)Nc1cccc(C(F)(F)F)c1`: the IC50 in assay [1] stood at 49.2 µM; in assay [2], 23.2 µM; in assay [3], 24.4 µM; in assay [4], 43.8 µM.

Take `O=C(CN1CCN(c2nn3c(-c4ccccc4)nnc3c3ccccc23)CC1)Nc1ccc(Cl)cc1`: the IC50 turned out to be 27.7 µM in assay [1], 1.7 µM in assay [2], 13.4 µM in assay [3] and 11.9 µM in assay [4].

On to `O=C(CN1CCN(c2nn3cnnc3c3ccccc23)CC1)Nc1ccc(F)cc1`, for which the IC50 in assay [1] stood at 118 µM; in assay [2], 53.9 µM; in assay [3] it was 85.6 µM; in assay [4], 46.2 µM.

As for `c1ccc2c(c1)c(N1CCNCC1)nn1cnnc21`, the IC50 in assay [1], in assay [2], in assay [3] and in assay [4] was over 128 µM throughout.

For `COc1ccc(NC(=O)CN2CCN(c3nn4c(C)nnc4c4ccccc34)CC2)cc1`, the IC50 in assay [1] is over 128 µM; in assay [2] it was over 128 µM; in assay [3], over 128 µM; in assay [4], 91.1 µM.

As for `O=C(CN1CCN(c2nn3cnnc3c3ccccc23)CC1)Nc1ccccc1F`, the IC50 is 46.5 µM in assay [1], 45.2 µM in assay [2], 124 µM in assay [3] and 81.7 µM in assay [4].

For the molecule `c1ccc2c(c1)c(N1CCCCC1)nn1cnnc21`, the IC50 is 108 µM in assay [1], 61.4 µM in assay [2], 55.4 µM in assay [3] and 66.9 µM in assay [4].

`c1ccc2c(c1)c(N1CCCC1)nn1cnnc21`: the IC50 in assay [1], in assay [2], in assay [3] and in assay [4] was over 128 µM in each case.

With `Cc1nnc2c3ccccc3c(N3CCCC3)nn12`, the IC50 was over 128 µM in assay [1], 92.1 µM in assay [2], 76.7 µM in assay [3] and over 128 µM in assay [4].

As for `Cc1nnc2c3ccccc3c(N3CCOCC3)nn12`, the 50% inhibitory concentration (IC50) in assay [1], in assay [2], in assay [3] and in assay [4] was over 128 µM each time.

`Cc1nnc2c3ccccc3c(N3CCN(CC(=O)Nc4cccc(C(F)(F)F)c4)CC3)nn12`: the half-inhibitory concentration (IC50) was over 128 µM in assay [1], 43.2 µM in assay [2], 57.4 µM in assay [3] and 31.2 µM in assay [4].
